# Measurements published in ChEMBL document CHEMBL1141258, “Prismatomerin, a new iridoid from Prismatomeris tetrandra. Structure elucidation, determination of absolute configuration, and cytotoxicity” (J Nat Prod, 2007).
# The source made the active and inactive calls. The calls are words filed in the database; no cut-off is given here.
# Assays:
# Assay type in all cases: functional
# CCRF-CEM = assay: Growth inhibition of human CCRF-CEM cells after 48 hrs by SRB assay
# Outline: (§1)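 NCI 60 human tumour cell line in vitro anticancer screen, run at NCI. Compound tested at a minimum of five concentrations in 10-fold dilutions per cell line.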
# HL-60 = assay: Growth inhibition of human HL60 cells after 48 hrs by SRB assay; conditions: HL-60, 48 h; outline: as §1
# K562 = assay: Growth inhibition of human K562 cells after 48 hrs by SRB assay; conditions: K562, 48 h; outline: as §1
# MOLT-4 = assay: Growth inhibition of human MOLT4 cells after 48 hrs by SRB assay; conditions: MOLT-4, 48 h
# Outline: (§2)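 Run at NCI in the 60-human-tumor-cell-line anticancer screen. Each compound was tested at a minimum of five concentrations at 10-fold dilutions.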
# SR = assay: Growth inhibition of human SR cells after 48 hrs by SRB assay; outline: as §2
# A549 = assay: Growth inhibition of human A549 cells after 48 hrs by SRB assay; conditions: A549, 48 h; outline: as §2
# HOP-62 = assay: Growth inhibition of human HOP62 cells after 48 hrs by SRB assay; conditions: HOP-62, 48 h; outline: as §2
# NCI-H226 = assay: Growth inhibition of human NCIH226 cells after 48 hrs by SRB assay; conditions: NCI-H226, 48 h; outline: as §2
# NCI-H460 = assay: Growth inhibition of human NCI-H460 cells after 48 hrs by SRB assay; conditions: NCI-H460, 48 h; outline: as §1
# HCT-116 = assay: Growth inhibition of human HCT116 cells after 48 hrs by SRB assay; outline: as §2
# T47D = assay: Growth inhibition of human T47D cells after 48 hrs by SRB assay; outline: as §1
# KM12 = assay: Growth inhibition of human KM12 cells after 48 hrs by SRB assay; conditions: KM12, 48 h; outline: as §2
# SW-620 = assay: Growth inhibition of human SW620 cells after 48 hrs by SRB assay; conditions: SW-620, 48 h; outline: as §1
# SF-268 = assay: Growth inhibition of human SF268 cells after 48 hrs by SRB assay; conditions: SF-268, 48 h; outline: as §2
# SF-539 = assay: Growth inhibition of human SF539 cells after 48 hrs by SRB assay; conditions: SF-539, 48 h; outline: as §2
# SNB-19 = assay: Growth inhibition of human SNB19 cells after 48 hrs by SRB assay; conditions: SNB-19, 48 h; outline: as §2
# SNB-75 = assay: Growth inhibition of human SNB75 cells after 48 hrs by SRB assay; outline: as §1
# LOX IMVI = assay: Growth inhibition of human LOXIMVI cells after 48 hrs by SRB assay; outline: as §2
# SK-MEL-2 = assay: Growth inhibition of human SK-MEL2 cells after 48 hrs by SRB assay; outline: as §2
# IGROV-1 = assay: Growth inhibition of human IGROV1 cells after 48 hrs by SRB assay; conditions: IGROV-1, 48 h, read-out: Log LC50 (the source's name) (converted); outline: as §2
# [1] = Growth inhibition of human OVACAR3 cells after 48 hrs by SRB assay; conditions: OVACAR3, 48 h; outline: as §2
# OVCAR-4 = assay: Growth inhibition of human OVACAR4 cells after 48 hrs by SRB assay; conditions: OVCAR-4, 48 h; outline: as §2
# A498 = assay: Growth inhibition of human A498 cells after 48 hrs by SRB assay; conditions: A498, 48 h; outline: as §2
# MCF7 = assay: Growth inhibition of human MCF7 cells after 48 hrs by SRB assay; conditions: MCF7, 48 h; outline: as §2
# [2] = read-out: Log LC50 (the source's name) (converted)
smiles,measurement,setting,value
COC(=O)C1=CO[C@@H]2O[C@H]3/C(=C\c4ccc(O)cc4)C(=O)O[C@]34C=C[C@H]1[C@H]24 [PRISMATOMERIN],GI50,CCRF-CEM,0.038 µM
same,CC50,CCRF-CEM; [2],> 100 µM
same,GI50,HL-60,< 0.01 µM
same,CC50,HL-60; [2],> 100 µM
same,GI50,K562,< 0.01 µM
same,CC50,K562; [2],> 100 µM
same,GI50,MOLT-4,< 0.01 µM
same,GI50,SR,0.0105 µM
same,CC50,SR; [2],> 100 µM
same,TGI,SR; read-out: Log TGI (converted),0.468 µM
same,GI50,A549,0.295 µM
same,CC50,A549; [2],> 100 µM
same,TGI,A549; read-out: Log TGI (converted),0.832 µM
same,GI50,HOP-62,0.263 µM
same,CC50,HOP-62; [2],2.82 µM
same,TGI,HOP-62; read-out: Log TGI (converted),0.708 µM
same,GI50,NCI-H226,0.174 µM
same,CC50,NCI-H226; [2],22.9 µM
same,TGI,NCI-H226; read-out: Log TGI (converted),0.479 µM
same,GI50,NCI-H460,0.24 µM
same,CC50,NCI-H460; [2],> 100 µM
same,Activity,HCT-116,inactive
same,GI50,"HCT-116; HCT-116, 48 h",< 0.01 µM
same,TGI,"HCT-116; HCT-116, 48 h, read-out: Log TGI (converted)",0.1 µM
same,GI50,T47D,0.38 µM
same,CC50,T47D; [2],3.89 µM
same,GI50,KM12,0.302 µM
same,CC50,KM12; [2],> 100 µM
same,TGI,KM12; read-out: Log TGI (converted),1.51 µM
same,GI50,SW-620,< 0.01 µM
same,CC50,SW-620; [2],> 100 µM
same,GI50,SF-268,0.263 µM
same,CC50,SF-268; [2],63.1 µM
same,TGI,SF-268; read-out: Log TGI (converted),0.759 µM
same,GI50,SF-539,0.257 µM
same,CC50,SF-539; [2],> 100 µM
same,TGI,SF-539; read-out: Log TGI (converted),0.457 µM
same,GI50,SNB-19,0.347 µM
same,CC50,SNB-19; [2],26.9 µM
same,TGI,SNB-19; read-out: Log TGI (converted),110 µM
same,Activity,SNB-75,inactive
same,CC50,"SNB-75; SNB-75, 48 h, read-out: Log LC50 (the source's name) (converted)",> 100 µM
same,GI50,LOX IMVI,0.0209 µM
same,CC50,LOX IMVI; [2],0.708 µM
same,TGI,LOX IMVI; read-out: Log TGI (converted),0.24 µM
same,Activity,SK-MEL-2,inactive
same,GI50,"SK-MEL-2; SK-MEL-2, 48 h",0.166 µM
same,CC50,IGROV-1,0.851 µM
same,GI50,[1],0.49 µM
same,CC50,[1]; [2],1.7 µM
same,TGI,[1]; read-out: Log TGI (converted),0.562 µM
same,GI50,OVCAR-4,0.575 µM
same,CC50,OVCAR-4; [2],> 100 µM
same,TGI,OVCAR-4; read-out: Log TGI (converted),3.47 µM
same,GI50,A498,0.234 µM
same,CC50,A498; [2],0.871 µM
same,TGI,A498; read-out: Log TGI (converted),0.457 µM
same,GI50,MCF7,0.12 µM
same,CC50,MCF7; [2],> 100 µM
same,TGI,MCF7; read-out: Log TGI (converted),1 µM
